{"source": "ChEMBL document CHEMBL5030552", "about": "“Computational Design of Potent D-Peptide Inhibitors of SARS-CoV-2” (J Med Chem, 2021)", "key": {"Spike glycoprotein": {"biological_target": "Spike glycoprotein (Severe acute respiratory syndrome coronavirus 2, UniProt P0DTC2)", "test": "Binding affinity to SARS-CoV-2 spike protein receptor-binding domain by biolayer interferometry (BLI) assay", "how_it_was_run": "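BLI was run at 25 °C with shaking at 1000 rpm. His-tagged RBD (200 nM) was loaded on Ni-NTA sensors, then peptides were applied at several concentrations, and dissociation was read in baseline wells. Signals were referenced against His-tagged SUMO and RBD-only sensors. Subtracted curves were fitted for ka, kd and Kd.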"}, "SARS-CoV-2": {"test_system": "SARS-CoV-2", "test": "Antiviral activity against SARS-CoV-2 assessed as neutralization viral infection in Vero cells by measuring cytopathic effect incubated for 4 days by crystal violet staining based assay", "assay_type": "functional, organism-based", "conditions": "Severe acute respiratory syndrome coronavirus 2, Vero, 96 h"}, "[1]": {"test": "Stability of the compound in proteinase K (unknown origin) in presence of serum assessed as loss of peptide measured after 2.5 hr", "assay_type": "ADME", "conditions": "read-out: Drug degradation"}, "Vero": {"test_system": "Vero", "test": "Cytotoxicity against African green monkey Vero cells assessed as viable cells measured by MTS assay", "assay_type": "cell-based", "conditions": "chlorocebus sabaeus", "how_it_was_run": "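Vero cells (1.5 × 10⁴/well, 24 h growth) were exposed in the neutralization-assay format without virus. Peptides were twofold-diluted from 100 to 0.1953 μM from DMSO stocks diluted in PBS. Viability was read with MTS.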"}}}
{"smiles": "CC[C@@H](C)[C@@H](NC(=O)[C@@H](Cc1cnc[nH]1)NC(=O)[C@H](NC(=O)[C@@H](CCC(=O)O)NC(=O)[C@@H](CCC(=O)O)NC(=O)[C@@H](CCSC)NC(=O)[C@@H](CC(C)C)NC(=O)[C@@H](C)NC(=O)[C@@H](Cc1ccc(O)cc1)NC(=O)[C@@H](CC(C)C)NC(=O)[C@@H](C)NC(=O)[C@H](NC(=O)[C@@H](CCC(N)=O)NC(=O)[C@H](N)CC(C)C)[C@H](C)O)[C@H](C)CC)C(=O)N[C@H](C)C(=O)N[C@H](C)C(=O)N[C@H](CC(C)C)C(=O)N[C@H](CCC(=O)O)C(=O)N[C@H](CCCCN)C(=O)N[C@@H](C(=O)N[C@H](Cc1c[nH]c2ccccc12)C(=O)N[C@@H](C(=O)N[C@H](C)C(=O)N[C@H](CC(C)C)C(=O)N[C@H](CCCNC(=N)N)C(=O)N[C@H](Cc1cnc[nH]1)C(=O)N[C@H](CCC(N)=O)C(=O)N[C@H](Cc1ccc(O)cc1)C(=O)N[C@@H](C(=O)O)[C@H](C)O)[C@H](C)O)[C@H](C)O", "values": [{"measurement": "Kd", "setting": "Spike glycoprotein", "result": 31, "unit": "nM"}, {"measurement": "IC50", "setting": "SARS-CoV-2", "result": 6560, "unit": "nM"}, {"measurement": "metabolised at 2.5 h", "setting": "[1]", "result": 82.9, "unit": "%"}, {"measurement": "Activity", "setting": "Vero", "result": "Non-Toxic"}]}
{"smiles": "CC[C@@H](C)[C@@H](N)C(=O)N[C@H](CC(N)=O)C(=O)N[C@H](CCC(N)=O)C(=O)N[C@H](Cc1ccc(O)cc1)C(=O)N[C@H](CCSC)C(=O)N[C@H](CCC(=O)O)C(=O)N[C@H](CCC(=O)O)C(=O)N[C@@H](C(=O)N[C@H](CCC(=O)O)C(=O)N[C@H](Cc1cnc[nH]1)C(=O)N[C@H](C)C(=O)N[C@H](C)C(=O)N[C@H](CO)C(=O)N[C@H](CCCNC(=N)N)C(=O)N[C@H](Cc1ccccc1)C(=O)N[C@H](C)C(=O)N[C@H](Cc1ccc(O)cc1)C(=O)N[C@H](Cc1ccccc1)C(=O)N[C@H](Cc1ccccc1)C(=O)N[C@H](Cc1ccc(O)cc1)C(=O)N[C@H](CCC(N)=O)C(=O)N[C@H](Cc1cnc[nH]1)C(=O)N[C@H](CC(C)C)C(=O)N[C@H](C)C(=O)O)[C@H](C)CC", "values": [{"measurement": "Kd", "setting": "Spike glycoprotein", "result": 105, "unit": "nM"}]}
{"smiles": "CC[C@@H](C)[C@@H](NC(=O)CNC(=O)[C@@H](CC(C)C)NC(=O)CNC(=O)[C@@H](CCCCN)NC(=O)CNC(=O)[C@@H](CC(=O)O)NC(=O)[C@@H](Cc1ccccc1)NC(=O)[C@H](N)CCCNC(=N)N)C(=O)N[C@H](Cc1ccc(O)cc1)C(=O)N[C@H](CCC(N)=O)C(=O)N[C@H](Cc1ccc(O)cc1)C(=O)N[C@H](CCSC)C(=O)N[C@H](CCC(=O)O)C(=O)N[C@H](CCC(=O)O)C(=O)N[C@@H](C(=O)N[C@H](CCC(=O)O)C(=O)N[C@H](Cc1cnc[nH]1)C(=O)N[C@H](C)C(=O)N[C@H](C)C(=O)N[C@H](CO)C(=O)N[C@H](CCCNC(=N)N)C(=O)N[C@H](Cc1ccccc1)C(=O)N[C@H](C)C(=O)N[C@H](Cc1ccc(O)cc1)C(=O)N[C@H](Cc1ccccc1)C(=O)N[C@H](Cc1ccccc1)C(=O)N[C@H](Cc1ccc(O)cc1)C(=O)N[C@H](CCC(N)=O)C(=O)N[C@H](Cc1cnc[nH]1)C(=O)N[C@H](CC(C)C)C(=O)N[C@H](C)C(=O)O)[C@H](C)CC", "values": [{"measurement": "Kd", "setting": "Spike glycoprotein", "result": 29, "unit": "nM"}, {"measurement": "IC50", "setting": "SARS-CoV-2", "result": 5760, "unit": "nM"}, {"measurement": "metabolised at 2.5 h", "setting": "[1]", "result": 87.5, "unit": "%"}, {"measurement": "Activity", "setting": "Vero", "result": "Non-Toxic"}]}
